B1: tRNA (parent)
chain: GUUCCGUUGGCGUAAUGGUAACGCGUCUCCCUCCUAAGGAGAAGACUGCGGGUUCGAGUCCCGUACGGAACG

Variants at the floor of the assay were thinned out. Some results are limits rather than exact numbers.

Variants of B1 are the subject of this series. The series is described as follows: yeast fitness relative to wild type (ratio to wild type); higher = fitter; tRNA-Arg(CCU), competitive growth, 37 C, YPD. In outline: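 Variants of the tRNA-Arg(CCU) gene were chemically synthesised with a 3% per-site mutation rate across 69 sites and placed at the native genomic locus in Saccharomyces cerevisiae. Six parallel replicates of the pooled strains were competed in YPD at 37°C for 24 hours, and gene amplicons from the start and end populations were read by 100-nucleotide paired-end sequencing. Darwinian fitness relative to wild type was derived from changes in genotype frequencies. Genotypes required ≥ 100 starting reads, and estimates < 0.5 were set to 0.5.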
Regarding C24G U28G C46G C66U, the yeast fitness was at most 0.5.
As for C24G C33G A36C A37C A42C C60U G67U, the yeast fitness is at most 0.5.
In the case of C24U A37U G41C A70C, the yeast fitness was at most 0.5.
In the case of C24G C33G G63A, the yeast fitness was at most 0.5.
Turning to C24G A42U A45C, the yeast fitness is at most 0.5.
As for C24U A40C, the yeast fitness is 0.806.
With C24U A40U, the yeast fitness came to 0.78.
Take C24G A37C G67A: the yeast fitness is at most 0.5.
The result for C24G C33G A36C A37C A42C A45G A65U reads at most 0.5; that for C24G C34G G52A, 0.602; that for C24G A36G A40C, at most 0.5.
C24G A36U A37C C66U G67A: the yeast fitness is at most 0.5.
Consider C24G G38A U53A, for which the yeast fitness was at most 0.5.
In the case of C24G A40G G50C C66U, the yeast fitness is at most 0.5.
C24G C31U G41C C46G G63C: the yeast fitness is at most 0.5.
The result for C24G A36C C55G reads 0.587; that for C24U A42U G67A, 0.567.
For C24G C30A G44C U47C U59A, the yeast fitness was at most 0.5.
As for C24G C55U C61A, the yeast fitness stood at 0.515.
C24G G38C C46A U53C C61G: the yeast fitness was at most 0.5.
The result for C24G A42U G68A reads at most 0.5.
On to C24U A40U C55U U59A, for which the yeast fitness came out at 0.548.
Regarding C24G C55U U64A, the yeast fitness stood at 0.674.
The result for C24G G25A C31G U64C reads 0.75; that for C24G G41A G51A, at most 0.5; that for C24U A36U C60A, at most 0.5.
In the case of C24G U26C C31U U54C, the yeast fitness stood at 0.934.
Take C24G A42C G68A: the yeast fitness was at most 0.5.
On to C24G C31U A43G A45C U64A, for which the yeast fitness is at most 0.5.
Turning to C24G C55A A65U, the yeast fitness was at most 0.5.
Consider C24G G48C C49U, for which the yeast fitness is at most 0.5.
Take C24G A69U: the yeast fitness was 0.658.
For C24G A69G the value was 0.503; for C24G A65U G68A, at most 0.5; for C24G A57U A69C, at most 0.5.
Turning to C24G G25A C66U, the yeast fitness was 0.561.
As for C24G C49A U53A G67A, the yeast fitness is at most 0.5.
With C24G C27G C60U, the yeast fitness was determined as 0.8.
On to C24G C55A, for which the yeast fitness was 0.66.
Turning to C24G C55G, the yeast fitness came to 0.649.
On to C24G C27G A40C U47A, for which the yeast fitness is at most 0.5.
For C24U A36G C61A the value was at most 0.5; for C24U A36G C61U, 0.655.
Regarding C24G G44A C55U, the yeast fitness is at most 0.5.
For C24G A43C C62U A65G, the yeast fitness is at most 0.5.
On to C24G A40U G67C, for which the yeast fitness was at most 0.5.
With C24G C49U, the yeast fitness was determined as 0.576.
C24G C49G: the yeast fitness came out at 0.544.
For C24G C31G C33A G50C C55G A57U C62U, the yeast fitness was at most 0.5.
Take C24G C27G A36U G38C C60G C66A: the yeast fitness was at most 0.5.
Take C24G C30G: the yeast fitness worked out at 0.53.
As for C24G C30U, the yeast fitness worked out at 0.553.
Take C24G C30A: the yeast fitness worked out at 0.777.
In the case of C24G U28C U54A, the yeast fitness was at most 0.5.
In the case of C24G C33U U59C, the yeast fitness was at most 0.5.
The result for C24G A40C A69C reads at most 0.5; that for C24U A37U C46A A70U, at most 0.5; that for C24G U28G A45C U47C U64A, 0.6.
For the variant C24U A42U G52A, the yeast fitness stood at 0.563.
Consider C24G A43G G63U U64A, for which the yeast fitness stood at 0.577.
As for C24G G67C, the yeast fitness is 0.622.
With C24G G67U, the yeast fitness is at most 0.5.
With C24G G67A, the yeast fitness came out at 0.594.
For the variant C24G C27U A43U G52C, the yeast fitness was at most 0.5.
With C24G A37C U59C C62U G68U, the yeast fitness is at most 0.5.
C24G C46U G58C C61U: the yeast fitness worked out at 0.597.
As for C24G C27U G52C, the yeast fitness was found to be 0.566.
As to C24G C30A A69C, the yeast fitness came to 0.547.
With C24G A36G G39C C55U C66U, the yeast fitness was at most 0.5.
For C24G A57G A70G, the yeast fitness was at most 0.5.
For C24U A42U, the yeast fitness amounted to 0.875.
The result for C24U A42G reads 0.956.
The result for C24G C33G U53C C55U A70G reads 0.57; that for C24G G41C, 0.582; that for C24G U32A A43G G50A, at most 0.5.
The result for C24G G39C A45G U54A C55U reads at most 0.5; that for C24U A36C A43U A69U, 0.517.
As to C24G C60A U64A, the yeast fitness came to 0.607.
Consider C24G A43C G48A G58A G68C, for which the yeast fitness was at most 0.5.
The result for C24G U28C C29G reads at most 0.5; that for C24U A42G A70C, 0.642.
The result for C24U A37C A40G U54A reads at most 0.5; that for C24G U35G A45C, at most 0.5; that for C24G A45C C49A G52A, at most 0.5.
As for C24G C49U G51A C61A A69U, the yeast fitness was at most 0.5.
For C24G A36U U54A, the yeast fitness was at most 0.5.
On to C24G U26A C46A C62U, for which the yeast fitness came to 0.578.
With C24G U53A, the yeast fitness was 0.533.
Regarding C24G A57C U64A, the yeast fitness was at most 0.5.
Consider C24G G25A C61G G67C G68A, for which the yeast fitness worked out at 0.676.
In the case of C24G A40G A57U G68A, the yeast fitness was at most 0.5.
In the case of C24G U35C C49U C61G, the yeast fitness was determined as 0.54.
In the case of C24U A37G G63C C66U, the yeast fitness amounted to 0.581.
For the variant C24G G50U, the yeast fitness was 0.544.
On to C24U A43U, for which the yeast fitness turned out to be 1.01.
C24G U28A C31A: the yeast fitness was at most 0.5.
Take C24G U26A A37G G48A: the yeast fitness was at most 0.5.
Turning to C24G C30U C34U C55A, the yeast fitness is at most 0.5.
C24G A40U U47A: the yeast fitness was at most 0.5.
Consider C24G A57U G67C, for which the yeast fitness worked out at 0.612.
For the variant C24G G48A A57G, the yeast fitness was at most 0.5.
Consider C24G C27U G51C U64A, for which the yeast fitness is at most 0.5.
Regarding C24G C61U A69U, the yeast fitness was determined as 0.516.
For C24U A42U G52C G63A the value was at most 0.5; for C24G U26G C34A A36C, at most 0.5.
Turning to C24G A36G A45G C61A A70G, the yeast fitness was at most 0.5.
The result for C24U A37C G58A reads 0.513.
Take C24G U32A A42C A65U: the yeast fitness is at most 0.5.
Turning to C24U A36C U53C, the yeast fitness is at most 0.5.
For C24G C31G A45G C60G, the yeast fitness was at most 0.5.
Turning to C24G A36G, the yeast fitness stood at 0.557.
On to C24G C34G A43U G67C, for which the yeast fitness was at most 0.5.
The result for C24G G25A A65G reads 0.609; that for C24G A36U U64C, 0.52; that for C24G A65G, 0.703.
For the variant C24U A37U A65U A69C, the yeast fitness was at most 0.5.
C24G G44C G58C G68U: the yeast fitness was 0.516.
Turning to C24G G25C C30G U32C A57G, the yeast fitness was at most 0.5.
C24G G38A: the yeast fitness worked out at 0.519.
For the variant C24G C34G G50C C61U, the yeast fitness was at most 0.5.
For C24G A42C A70U, the yeast fitness turned out to be 0.616.
For C24G A57U G58A A65U the value was at most 0.5; for C24G C34G G48A U54A G63C, at most 0.5; for C24G C60A G67A, 0.693.
For C24G C31U C33A G50C the value was at most 0.5.
For C24G A57G C61A A65C C66U, the yeast fitness was at most 0.5.
As to C24G G68C, the yeast fitness stood at 0.599.
Regarding C24G A57U, the yeast fitness was 0.578.
As for C24G A57G, the yeast fitness worked out at 0.524.
C24G A70U: the yeast fitness amounted to 0.639.
As for C24G C30U A43U C60G A65C, the yeast fitness is at most 0.5.
For C24G A37G G56A G58A G67A the value was at most 0.5.
For C24U A43C A57C the value was at most 0.5; for C24G A45G U53G, at most 0.5; for C24G U26A, 0.609.
Consider C24U A37G G39A G48C G68U, for which the yeast fitness was at most 0.5.
For the variant C24G C34A U35A C46U G48A C60G C66U, the yeast fitness is 0.558.
As to C24G A40C G56U, the yeast fitness was at most 0.5.
As for C24G U26A A45C, the yeast fitness is at most 0.5.
As to C24G C29U A42G G51C, the yeast fitness is at most 0.5.
In the case of C24G A37G A42C A70U, the yeast fitness was at most 0.5.
Turning to C24G G41A G51A G56C, the yeast fitness stood at 0.556.
As to C24G G25C C27A A40C G51A, the yeast fitness is at most 0.5.
As for C24G A37C G58A G68A, the yeast fitness is at most 0.5.
With C24G C33U A37U G38A, the yeast fitness is at most 0.5.
On to C24G A40C U47A A69G, for which the yeast fitness is at most 0.5.
For C24G G58C the value was 0.573; for C24G G58A, 0.675; for C24G C33U A43G, at most 0.5.
With C24G C49A C62G G68U, the yeast fitness was at most 0.5.
Consider C24G A45C A69U, for which the yeast fitness was found to be 0.611.
Turning to C24G U32A A43G G50A A65C, the yeast fitness is at most 0.5.
C24G C30A C46U G52C: the yeast fitness was at most 0.5.
With C24G C29G C33A G48A C55G, the yeast fitness was at most 0.5.
On to C24G C33U U35A C61G, for which the yeast fitness was at most 0.5.
C24G A36G A65U: the yeast fitness was found to be 0.554.
For C24G C27U C33U A57C the value was at most 0.5; for C24G C29A A40G G50C, at most 0.5.
On to C24G A36G A70G, for which the yeast fitness is at most 0.5.
For C24G C27U C33U G50C A65G G68A the value was at most 0.5; for C24G C33G C55U, at most 0.5; for C24G C34G A40G A45C C66G A69U, 0.596.
Consider C24G A36U A40U C46G G48C, for which the yeast fitness came out at 0.557.
On to C24G A42U C49U G67C, for which the yeast fitness is at most 0.5.
On to C24G C46U G50A G56C C62A C66U, for which the yeast fitness was at most 0.5.
For C24G G39C C61U C66U the value was at most 0.5.
Turning to C24G G39C C61U, the yeast fitness is at most 0.5.

Source of the values: the RNAGym collection of RNA variant scans (doi:10.1126/science.aae0568).
